Assay outcomes deposited in PubChem BioAssay by several laboratories.
Most compounds without a hit are left out; they make up all but 1.5% or so of the library.
b-catenin transl: beta-catenin nuclear translocation modulation. HeLa beta-catenin nuclear translocation, immunofluorescence imaging. nuclear translocation activity, % at 5 µM. hit rate 0.3% among 190,000. AID 1665;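 active means nuclear translocation activity above 50% at 5 µM, with a well cell count of 50 or more; inconclusive means wells under 50 cells across six images, flagged as toxic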;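 further: per-cell ratio of nuclear to cytoplasmic median beta-catenin stain intensity; plate controls were DMSO negative control for no effect and GSK-3 inhibitor IX positive control for full effect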
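Test system: HeLa cells, endogenous beta-catenin; Compound: single 5 µM dose plus 0.02–20 µM confirmation series; Times: compound exposure 24 h at 37°C; Signal: fluorescence imaging of beta-catenin antibody stain plus DAPI; Read-out: % activation, nuclear-to-cytoplasmic median beta-catenin signal ratio per cell.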
Rad51 HR inh: blocks human Rad51 in homologous recombination | hRad51 DNA strand exchange, fluorescence dequenching | inhibition, % at 10 µM | hit rate 0.085% among 200,000 | AID 1385;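 active means inhibition above 40% at the single screening dose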;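 further: 0% = DMSO control wells and 100% = blanks with heterologous ssDNA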
Target sequence (Q06609 whole entry, looked up): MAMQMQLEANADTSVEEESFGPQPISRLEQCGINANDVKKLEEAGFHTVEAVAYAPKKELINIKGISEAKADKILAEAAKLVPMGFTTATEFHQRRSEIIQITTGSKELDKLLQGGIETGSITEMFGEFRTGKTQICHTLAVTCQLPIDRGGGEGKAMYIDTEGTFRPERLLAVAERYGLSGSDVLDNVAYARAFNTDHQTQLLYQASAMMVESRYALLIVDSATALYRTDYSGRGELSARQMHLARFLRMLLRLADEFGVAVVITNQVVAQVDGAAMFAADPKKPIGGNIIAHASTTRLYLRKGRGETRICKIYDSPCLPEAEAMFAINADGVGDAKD
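Material: hRad51 filaments on single-stranded DNA; Reagent: Donor/quencher-labelled 47-bp dsDNA substrate; Compound: 10 µM final, single point; Schedule: 37 °C 15-min filament assembly, 30-min compound preincubation, 15-min exchange; Technique: FRET fluorescence, excitation 485 nm, emission 520 nm; Benchmarks: control wells and blank wells on each plate.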
TbHK1 inh: blocks Trypanosoma brucei hexokinase 1 activity | recombinant TbHK1, G6PDH-coupled NADH A340 | inhibition, % at 10 µM | hit rate 0.11% among 220,000;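 active means inhibition of 50% or more in the single-dose primary screen; inactive means inhibition below 50%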
MT stabilizer: stabilizes microtubules in HeLa cells; % tubulin-high responders, % at 10 µM; HeLa tubulin immunostaining HCS, 24 h; share of cells brighter than vehicle mean+2SD; hit rate 0.83% among 200,000;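 active means plate Z-score above 3 for both tubulin-high and condensed-nucleus cell shares, with cell loss under 80%, at 10 µM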;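 further: anti alpha tubulin signal scored within the nucleus-defined area of each cell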
Dynein transport: dynein cargo transport inhibition | 3617.4 mouse cells, GR-EGFP nuclear translocation imaging; test concentration mostly 20 µM; stimulated with dexamethasone, 1 µM; hits give low values | z-score, hits read low | hit rate 0.47% among 220,000;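 active means plate z-score of nuclear minus cytoplasmic receptor signal below a set negative limit, without overly bright fluorescence or cell loss, cut at about -3.5 in these data, passing the limit was not always enough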;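 further: z-score of nuclear minus cytoplasmic ring GR-EGFP intensity difference per well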
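Buffer or medium – tet-free medium with charcoal-stripped serum · Signal – automated 10x imaging of fixed Hoechst-stained cells · Also added – dexamethasone agonist, 1.0 µM final, for 30 min · Incubation – induction 48 h, compound 1 h, agonist 30 min · Read-out – GR-EGFP nuclear translocation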
Dynein inh conf: dynein cargo transport inhibition, confirmation | shares compounds with Dynein transport | 3617.4 GR-EGFP nuclear translocation imaging, dexamethasone-induced | calls only at 20 µM | hit rate 69% among 1,000;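 active means inhibition of receptor movement into the nucleus at or above a set limit in both runs, with normal cell brightness and cell count; inconclusive means limit reached in only one run, brightness and count normal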;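 further: dexamethasone at 1 µM final in well for 30 min; nuclear minus cytoplasmic GR-EGFP mean intensity difference in channel 2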
* marks the source's active call; other numbers are inactive results; i = inactive; u = inconclusive; x = not tested or not shown; + = active, no number.

SMILES | b-catenin transl | Rad51 HR inh | TbHK1 inh | MT stabilizer | Dynein transport | Dynein inh conf
COc1ccccc1-c1cc(C(F)(F)F)nc(S(C)(=O)=O)n1 | x | x | -19.1 | 2.5 | -4.58* | +
S=C(NCc1ccccn1)Nc1ccc(Cl)cc1 | 2.6 | -5.7 | 2.8 | 2.0 | -0.611 | x
COc1ccc(C(=O)Nc2ccc(Cl)c(S(=O)(=O)Nc3ccccc3OC)c2)cc1 | 9.1 | 4.9 | 1.7 | 3.6 | 1.83 | x
Cc1ccnc(N/C=C(\C#N)c2nc(-c3cccc(Br)c3)cs2)c1 | 0.4 | i | -1.5 | 3.0 | -11.7 | +
N#Cc1ccc(C23CC4(C2)[C@H](CN(Cc2ccc(-c5ccccc5)cc2)[C@@H]4c2ccccc2)C3c2ccc(C(F)(F)F)cc2)cc1 (stereo partly specified) | -0.2 | -3.7 | -17.5 | x | -0.928 | x
O=C(/C=C\c1ccccc1OC(=O)c1ccccc1F)c1cc2ccccc2o1 | 1.8 | -1.4 | -13.3 | 2.5 | -4.69* | +
CS(=O)(=O)c1sc(C#N)c2c1C(=O)CC(c1ccccc1)C2 (stereo unspecified) | -3.3 | -7.2 | -7.0 | x | -3.78* | u
COc1cc2c(cc1OC)C(c1cccc(C)c1)CC(=O)N2 (stereo unspecified) | 6.7 | 1.0 | -4.5 | 3.1 | -0.186 | x
CC(C)N1C/C(=C/c2cccnc2)C(=O)/C(=C/c2cccnc2)C1 | 12.5 | x | -22.2 | 67.7 | -4.16* | +
CCc1ccc(NC(=O)CSC2=C(C#N)C(c3ccco3)C3=C(CCCC3=O)N2)cc1 (stereo unspecified) | -6.2 | 6.6 | -0.8 | 5.1 | -0.854 | x
CCOC(=O)c1c(NC(=S)N2CCOCC2)sc2c1CCN(C(=O)OCC)C2 | 1.1 | -8.7 | -19.3 | x | -4.73* | +
COC(=O)C(=C/C(C)=C/c1cccs1)C(=O)OC | 4.6 | 19.9 | -25.9 | 4.1 | -4.03* | u
O=C(CC1Sc2ncnn2C1=O)Nc1ccc(Cl)cc1 (stereo unspecified) | 0.8 | -6.0 | -1.3 | 2.3 | -3.61* | i
O=C(CCCCCCCC(=O)c1ccccc1)c1ccccc1 | 3.0 | 2.6 | 6.7 | 0.6 | -0.192 | x
COc1cc(Cl)cc(C#N)c1OCC(=O)O | -0.3 | -2.4 | 6.6 | 4.6 | -0.401 | x
COc1ccc(C2=CC(=O)N(Nc3ccccc3)C2=O)cc1 | 1.4 | -3.4 | -2.4 | 2.5 | -5.11* | +
O=C(/C=C/c1ccccc1)c1ccc2c(c1)OCO2 | -1.0 | x | -24.3 | x | -0.622 | x
Cn1cc(Br)c(NC(=O)/C=C/C(=O)O)n1 | 0.5 | 10.8 | 26.2 | x | -6.2* | +
COc1ccc(S(=O)(=O)Nc2ccccc2C(F)(F)F)cc1 | 0.6 | -3.1 | 0.1 | 3.3 | -0.683 | x
CCc1ccccc1NC(=O)CN(C)C(=O)Cn1ncc(Cl)c(Cl)c1=O | 19.5 | 2.7 | -3.0 | 5.6 | -3.71* | +
N#CC1=C(N)C(C#N)(C#N)C(c2ccncc2)C2CN(C(=O)OCc3ccccc3)CC=C12 (stereo unspecified) | 1.9 | -4.0 | -8.8 | 2.7 | -4.01 | i
Cc1ccc2nc(Nc3ccc4[nH]c(=O)[nH]c4c3)c(-n3nc(C)cc3C)nc2c1 | x | -5.9 | -3.8 | 3.5 | -4.37 | i
O=C(CSc1ncc(-c2ccccc2)[nH]1)Nc1cccc(O)c1 | x | -5.6 | 5.4 | 2.6 | 0.435 | x
Cc1sc2nc(CSc3ccccc3)nc(N3CCN(C)CC3)c2c1C | -1.2 | 4.0 | -0.6 | 2.0 | 2.43 | x
Cc1ccc(O)c(NC(=O)c2cc([N+](=O)[O-])ccc2Cl)c1 | 0.0 | 6.6 | -3.1 | 4.3 | -3.68* | +
SMILES | b-catenin transl | Rad51 HR inh | TbHK1 inh | MT stabilizer | Dynein transport | Dynein inh conf
COc1ccccc1-c1cc(C(F)(F)F)nc(S(=O)(=O)CCCC(=O)N2CCCCC2C)n1 (stereo unspecified) | -3.3 | 8.0 | -17.7 | 3.1 | -5.83* | u
COc1ccc(CNc2nc3nc(C)c(Cl)c(=O)n3[nH]2)cc1OC | -3.3 | 0.3 | -3.2 | 5.4 | 0.0709 | x
CC1=C(C(=O)OC(C)C)C(c2cccnc2)C2=C(CC(C)(C)CC2=O)N1 (stereo unspecified) | 4.5 | -5.1 | -3.9 | 5.2 | 2.54 | x
N#CCCn1cc(C=C(C#N)C#N)c(-c2ccc(-c3ccccc3)cc2)n1 | 1.9 | -8.1 | 29.2 | 6.4 | -4.13* | u
CCC(=O)NC(=S)Nc1ccc(NC(=O)c2ccccc2[N+](=O)[O-])cc1 | -0.9 | 1.8 | -3.6 | 4.0 | 0.443 | x
Cc1ccc(S(=O)(=O)/N=C(\CCl)N2CCOCC2)cc1 | 6.1 | x | -4.2 | 4.5 | -3.77* | +
COc1ccc(NC(=O)CC2Sc3ncnn3C2=O)cc1 (stereo unspecified) | -1.0 | 13.0 | 1.9 | 1.5 | -4.05* | i
Cn1c(=O)c(Nc2ccc(Cl)cc2)c2c3c(cccc31)C(=O)c1ccccc1-2 | 7.0 | x | -14.2 | 5.5 | -4.31 | +
Cc1coc2cc3oc(=O)c(Cc4ccccc4)c(C)c3cc12 | 1.6 | -2.6 | -11.1 | 4.0 | -0.872 | x
CCN1CCN(Cc2c(O)ccc3c2O/C(=C\C=C\c2ccccc2)C3=O)CC1 | -2.2 | -141.9 | -10.7 | 8.7 | -4.91* | +
CC(C)c1cc(C(C)C)c(S(=O)(=O)N2c3ccccc3[C@]3(Br)C[C@H]4C(=O)N[C@@H](Cc5ccccc5)C(=O)N4[C@H]23)c(C(C)C)c1 | x | 1.6 | x | x | x | x
O=C(O)CNC(=O)c1ccccc1NC(=O)c1ccco1 | -4.3 | -3.9 | 0.0 | 6.0 | -1.07 | x
O=C(/C=C/c1ccccc1)NC(=S)Nc1ccc(N2CCOCC2)c(Cl)c1 | -1.7 | x | -10.8 | 1.0 | -0.237 | x
CCCc1cc(=O)[nH]c(SCC(=O)N(C)CC(=O)Nc2ccccc2CC)n1 | -0.8 | 3.3 | 4.0 | 2.9 | 0.0975 | x
COc1ccccc1-[n+]1c(C)cc(/C=C2\Sc3ccccc3N2C)cc1C | 14.0 | i | 8.7 | x | -5 | +
Cc1ccc(C)c2nc3sc(C(=O)N4CCCc5ccccc54)c(N)c3cc12 | x | x | -15.7 | 1.8 | -7.09 | i
CC1OC(OC2C(OC3C(O[C@H]4CC[C@]5(C)C6C=C[C@]78OC[C@@]9(CC[C@@H](C)[C@H](C)C97)[C@H](O)C[C@@]8(C)[C@]6(C)CC[C@H]5C4(C)C)OC(C)C(O)C3O)OC(CO)C(O)C2O)C(O)C(O)C1O (stereo partly specified) | 2.7 | x | -24.9 | x | -3.86* | i
COCCNC(=O)CS(=O)Cc1nc(-c2ccccc2C)oc1C (stereo unspecified) | x | 3.5 | -4.3 | 4.1 | -0.025 | x
CCN(CC)CCOC(=O)c1cccc(Cl)c1 | -0.4 | 3.8 | 6.2 | 4.5 | -0.877 | x
CC(C)N1C/C(=C/c2ccsc2)C(=O)/C(=C/c2ccsc2)C1 | 3.4 | 5.0 | -23.0 | 6.2 | -3.84* | +
Cc1ccc2nc(Cl)c3nnnn3c2c1 | -1.3 | -23.1 | -10.6 | 8.2 | -5.19* | +
O=C(/C=C/c1ccncc1)c1ccc2c(c1)OCCO2 | 1.2 | -1.7 | -18.4 | 3.2 | -5.44* | +
CC1(C)CC(=O)C2=C(C1)OC(N)=C(C#N)C2C#Cc1ccccc1 (stereo unspecified) | -3.5 | -21.3 | -1.5 | 3.1 | -5.37* | +
CC1(C)Cc2c(C#N)c(NC3CCCCC3)nc(-c3ccco3)c2CO1 | -2.2 | 4.0 | 3.7 | 3.9 | -4.28* | i
